# In ChEMBL document CHEMBL1152649, “Synthesis, cytotoxicity and human telomerase inhibition activities of a series of 1,2-heteroannelated anthraquinones and anthra[1,2-d]imidazole-6,11-dione homologues” (2009):
# What was measured:
# OVCAR-5 = experiment: Antiproliferative activity against human OVCAR5 cells assessed as cell growth at 10 uM; format: functional; details: read-out: Activity
# Summary of the method: (§1)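 NCI 60 cell line panel, single-dose screen (10^-5 M) run by the developmental therapeutics program protocol. Results are given as growth percent of treated cells relative to untreated control cells for each line.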
# SK-MEL-2 = experiment: Antiproliferative activity against human SK-MEL-2 cells assessed as cell growth at 10 uM; format: functional; details: read-out: Activity; summary of the method: as §1
# [1] = molecular target: Telomerase reverse transcriptase (Homo sapiens) (UniProt O14746); experiment: Inhibition of TERT in human H1299 cells assessed as residual transcriptional activity at 10 uM after 24 hrs by SEAP reporter gene assay; values are per cent of control
# Chain of Telomerase reverse transcriptase (Homo sapiens) (O14746 whole entry): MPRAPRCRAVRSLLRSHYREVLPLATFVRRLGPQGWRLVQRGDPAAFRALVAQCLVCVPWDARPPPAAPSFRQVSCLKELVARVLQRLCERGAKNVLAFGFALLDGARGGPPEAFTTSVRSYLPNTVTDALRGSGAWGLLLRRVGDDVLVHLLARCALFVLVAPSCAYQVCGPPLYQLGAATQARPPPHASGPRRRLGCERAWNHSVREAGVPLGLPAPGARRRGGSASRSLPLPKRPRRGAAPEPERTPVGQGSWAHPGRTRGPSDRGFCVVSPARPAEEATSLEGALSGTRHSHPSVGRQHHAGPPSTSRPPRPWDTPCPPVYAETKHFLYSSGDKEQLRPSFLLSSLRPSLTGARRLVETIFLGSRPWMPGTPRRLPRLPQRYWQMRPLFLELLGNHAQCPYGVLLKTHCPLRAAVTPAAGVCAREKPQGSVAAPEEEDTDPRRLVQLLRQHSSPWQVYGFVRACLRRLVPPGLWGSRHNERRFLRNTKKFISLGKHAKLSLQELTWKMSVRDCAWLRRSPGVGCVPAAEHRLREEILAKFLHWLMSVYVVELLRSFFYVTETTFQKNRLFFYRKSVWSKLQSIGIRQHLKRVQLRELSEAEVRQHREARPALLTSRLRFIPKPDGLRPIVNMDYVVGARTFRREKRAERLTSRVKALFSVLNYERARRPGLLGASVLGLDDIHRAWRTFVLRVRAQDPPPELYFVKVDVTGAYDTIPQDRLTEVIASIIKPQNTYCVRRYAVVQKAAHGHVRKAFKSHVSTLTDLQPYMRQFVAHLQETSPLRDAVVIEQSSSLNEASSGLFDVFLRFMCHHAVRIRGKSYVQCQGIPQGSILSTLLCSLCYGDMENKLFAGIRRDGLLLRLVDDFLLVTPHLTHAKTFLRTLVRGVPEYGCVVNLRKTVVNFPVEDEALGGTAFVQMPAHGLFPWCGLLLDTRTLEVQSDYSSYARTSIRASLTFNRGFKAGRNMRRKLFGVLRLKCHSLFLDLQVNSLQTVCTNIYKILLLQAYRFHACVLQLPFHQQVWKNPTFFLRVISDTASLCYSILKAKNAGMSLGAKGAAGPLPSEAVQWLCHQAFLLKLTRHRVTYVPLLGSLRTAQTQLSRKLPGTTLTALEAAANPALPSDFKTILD
# [2] = Antiproliferative activity against human Hs 578T cells assessed as cell growth at 10 uM; format: functional; details: read-out: Activity; summary of the method: as §1
# SF-268 = experiment: Antiproliferative activity against human SF268 cells assessed as cell growth at 10 uM; format: functional; details: read-out: Activity; summary of the method: as §1
# TK-10 = experiment: Antiproliferative activity against human TK10 cells assessed as cell growth at 10 uM; format: functional; details: read-out: Activity
# Summary of the method: (§2)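 NCI 60 cell line panel, single dose (10^-5 M), run per the Developmental Therapeutics Program protocol (one dose mean graph). Each result is the growth percentage of treated cells relative to untreated control cells.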
# SN12C = experiment: Antiproliferative activity against human SN12C cells assessed as cell growth at 10 uM; format: functional; details: read-out: Activity; summary of the method: as §1
# A498 = experiment: Antiproliferative activity against human A498 cells assessed as cell growth at 10 uM; format: functional; details: read-out: Activity; summary of the method: as §1
# LOX IMVI = experiment: Antiproliferative activity against human LOXIMVI cells assessed as cell growth at 10 uM; format: functional; details: read-out: Activity; summary of the method: as §1
# OVCAR-4 = experiment: Antiproliferative activity against human OVCAR4 cells assessed as cell growth at 10 uM; format: functional; details: read-out: Activity; summary of the method: as §1
# Malme-3M = experiment: Antiproliferative activity against human MALME-3M cells assessed as cell growth at 10 uM; format: functional; details: read-out: Activity; summary of the method: as §1
# MDA-MB-435 = experiment: Antiproliferative activity against human MDA-MB-435 cells assessed as cell growth at 10 uM; format: functional; details: read-out: Activity; summary of the method: as §1
# CAKI-1 = experiment: Antiproliferative activity against human Caki1 cells assessed as cell growth at 10 uM; format: functional; details: read-out: Activity; summary of the method: as §1
# SNB-19 = experiment: Antiproliferative activity against human SNB19 cells assessed as cell growth at 10 uM; format: functional; details: read-out: Activity; summary of the method: as §1
# OVCAR-8 = experiment: Antiproliferative activity against human OVCAR8 cells assessed as cell growth at 10 uM; format: functional; details: read-out: Activity; summary of the method: as §1
# [3] = Cytotoxicity against human H1299 cells at 1 uM after 48 hrs by MTT assay; format: functional; details: NCI-H1299, 48 h
# Summary of the method: (§3)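 H1299 non-small cell lung cancer cells were grown in RPMI 1640 with 10% FBS, penicillin and streptomycin at 37 °C under 5% CO2. About 2 × 10³ cells per well were seeded and left 24 h. Compounds were dissolved fresh in DMSO, diluted into complete medium and applied for 48 h. MTT was then added for 4 h at 37 °C, followed by lysis buffer (20% SDS, 50% DMF) for 16 h, and absorbance was read at 550 nm.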
# NCI-H522 = experiment: Antiproliferative activity against human NCI-H522 cells assessed as cell growth at 10 uM; format: functional; details: read-out: Activity; summary of the method: as §1
# [4] = Cytotoxicity against human H1299 cells at 100 uM after 48 hrs by MTT assay; format: functional; details: NCI-H1299, 48 h; summary of the method: as §3
# HCT-116 = experiment: Antiproliferative activity against human HCT116 cells assessed as cell growth at 10 uM; format: functional; details: read-out: Activity; summary of the method: as §1
# HCC 2998 = experiment: Antiproliferative activity against human HCC2998 cells assessed as cell growth at 10 uM; format: functional; details: read-out: Activity; summary of the method: as §1
# UO-31 = experiment: Antiproliferative activity against human UO31 cells assessed as cell growth at 10 uM; format: functional; details: read-out: Activity; summary of the method: as §2
# SF-295 = experiment: Antiproliferative activity against human SF295 cells assessed as cell growth at 10 uM; format: functional; details: read-out: Activity; summary of the method: as §1
# 786-0 = experiment: Antiproliferative activity against human 786-0 cells assessed as cell growth at 10 uM; format: functional; details: read-out: Activity; summary of the method: as §1
# [5] = Cytotoxicity against human H1299 cells at 10 uM after 48 hrs by MTT assay; format: functional; details: NCI-H1299, 48 h; summary of the method: as §3
# NCI-H322M = experiment: Antiproliferative activity against human NCI-H322M cells assessed as cell growth at 10 uM; format: functional; details: read-out: Activity; summary of the method: as §1
# SNB-75 = experiment: Antiproliferative activity against human SNB75 cells assessed as cell growth at 10 uM; format: functional; details: read-out: Activity; summary of the method: as §2
# SK-MEL-5 = experiment: Antiproliferative activity against human SK-MEL-5 cells assessed as cell growth at 10 uM; format: functional; details: read-out: Activity; summary of the method: as §1
# A549 = experiment: Antiproliferative activity against human A549 cells assessed as cell growth at 10 uM; format: functional; details: read-out: Activity; summary of the method: as §1
# CCRF-CEM = experiment: Antiproliferative activity against human CCRF-CEM cells assessed as cell growth at 10 uM; format: functional; details: read-out: Activity; summary of the method: as §1
# NCI/ADR-RES = experiment: Antiproliferative activity against human NCI/ADR-RES cells assessed as cell growth at 10 uM; format: functional; details: read-out: Activity; summary of the method: as §1
# COLO 205 = experiment: Antiproliferative activity against human COLO205 cells assessed as cell growth at 10 uM; format: functional; details: read-out: Activity; summary of the method: as §1
# HOP-92 = experiment: Antiproliferative activity against human HOP92 cells assessed as cell growth at 10 uM; format: functional; details: read-out: Activity; summary of the method: as §1
# SK-MEL-28 = experiment: Antiproliferative activity against human SK-MEL-28 cells assessed as cell growth at 10 uM; format: functional; details: read-out: Activity; summary of the method: as §1
# NCI-H23 = experiment: Antiproliferative activity against human NCI-H23 cells assessed as cell growth at 10 uM; format: functional; details: read-out: Activity; summary of the method: as §1
# M14 = experiment: Antiproliferative activity against human M14 cells assessed as cell growth at 10 uM; format: functional; details: read-out: Activity; summary of the method: as §1
# MDA-MB-231 = experiment: Antiproliferative activity against human MDA-MB-231 cells assessed as cell growth at 10 uM; format: functional; details: read-out: Activity; summary of the method: as §1
# [6] = Antiproliferative activity against human RPMI8266 cells assessed as cell growth at 10 uM; format: functional; details: read-out: Activity; summary of the method: as §1
# K562 = experiment: Antiproliferative activity against human K562 cells assessed as cell growth at 10 uM; format: functional; details: read-out: Activity; summary of the method: as §1
# SR = experiment: Antiproliferative activity against human SR cells assessed as cell growth at 10 uM; format: functional; details: read-out: Activity; summary of the method: as §2
# HL-60(TB) = experiment: Antiproliferative activity against human HL-60(TB) cells assessed as cell growth at 10 uM; format: functional; details: read-out: Activity
# Summary of the method: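 NCI Developmental Therapeutics Program 60-cell-line one-dose screen at 10^-5 M. Readout is growth percentage of treated cells relative to untreated control cells.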
# T47D = experiment: Antiproliferative activity against human T47D cells assessed as cell growth at 10 uM; format: functional; details: read-out: Activity; summary of the method: as §2
# OVCAR-3 = experiment: Antiproliferative activity against human OVCAR-3 cells assessed as cell growth at 10 uM; format: functional; details: read-out: Activity; summary of the method: as §1
# NCI-H460 = experiment: Antiproliferative activity against human NCI-H460 cells assessed as cell growth at 10 uM; format: functional; details: read-out: Activity; summary of the method: as §1
# UACC-257 = experiment: Antiproliferative activity against human UACC257 cells assessed as cell growth at 10 uM; format: functional; details: read-out: Activity; summary of the method: as §2
# U-251 = experiment: Antiproliferative activity against human U251 cells assessed as cell growth at 10 uM; format: functional; details: read-out: Activity; summary of the method: as §2
# ACHN = experiment: Antiproliferative activity against human ACHN cells assessed as cell growth at 10 uM; format: functional; details: read-out: Activity; summary of the method: as §1
structure (smiles),measurement,setting,value
CC1(C)Nc2ccc3c(c2N1)C(=O)c1ccccc1C3=O,growth at 10 µM,OVCAR-5,96.5%
same,growth at 10 µM,SK-MEL-2,8.04%
same,residual activity,[1],73%
same,growth at 10 µM,[2],68.4%
same,growth at 10 µM,SF-268,90.2%
same,growth at 10 µM,TK-10,62.4%
same,growth at 10 µM,SN12C,92%
same,growth at 10 µM,A498,80.6%
same,growth at 10 µM,LOX IMVI,61.9%
same,growth at 10 µM,OVCAR-4,80.1%
same,growth at 10 µM,Malme-3M,155%
same,growth at 10 µM,MDA-MB-435,125%
same,growth at 10 µM,CAKI-1,61.7%
same,growth at 10 µM,SNB-19,94.3%
same,growth at 10 µM,OVCAR-8,90.2%
same,viability at 1 µM,[3],98%
same,growth at 10 µM,NCI-H522,38.9%
same,viability at 100 µM,[4],31%
same,growth at 10 µM,HCT-116,54.7%
same,growth at 10 µM,HCC 2998,137%
same,growth at 10 µM,UO-31,30.6%
same,growth at 10 µM,SF-295,98%
same,growth at 10 µM,786-0,86.2%
same,viability at 10 µM,[5],93%
same,growth at 10 µM,NCI-H322M,79.7%
same,growth at 10 µM,SNB-75,78%
same,growth at 10 µM,SK-MEL-5,86.5%
same,growth at 10 µM,A549,94.6%
same,growth at 10 µM,CCRF-CEM,74%
same,growth at 10 µM,NCI/ADR-RES,103%
same,growth at 10 µM,COLO 205,90.6%
same,growth at 10 µM,HOP-92,5.1%
same,growth at 10 µM,SK-MEL-28,129%
same,growth at 10 µM,NCI-H23,87%
same,growth at 10 µM,M14,83.7%
same,growth at 10 µM,MDA-MB-231,72.9%
same,growth at 10 µM,[6],99.9%
same,growth at 10 µM,K562,101%
same,growth at 10 µM,SR,72.4%
same,growth at 10 µM,HL-60(TB),129%
same,growth at 10 µM,T47D,83%
same,growth at 10 µM,OVCAR-3,78.2%
same,growth at 10 µM,NCI-H460,71.5%
same,growth at 10 µM,UACC-257,118%
same,growth at 10 µM,U-251,87.8%
same,growth at 10 µM,ACHN,50.2%
